From ChEMBL document CHEMBL5620421, “2,6-Disubstituted 7-(naphthalen-2-ylmethyl)-7H-purines as a new class of potent antitubercular agents inhibiting DprE1” (Eur J Med Chem, 2023)
In brackets after ≈: the same amount, converted by molar mass. Activity calls are given as the source filed them. The calls are words filed in the database; no cut-off is given here.

How the values were obtained:
[1] = test system: Mycobacterium avium; test: Antitubercular activity against Mycobacterium avium CNCTC My 330/88 assessed as inhibition of bacterial growth measured after 14 days of incubation by Sulas semisynthetic medium based assay; assay type: functional; conditions: CNCTC My 330/88, 336 h, time 14 day
Outline: (§1)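 M. avium was tested by the micromethod in Sula's semisynthetic medium. Compounds in DMSO at 1000 to 0.5 μmol/L. Incubation at 37 °C, read at 14 and 21 days. MIC is the lowest concentration giving >99% growth inhibition.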

[2] = test system: Mycobacterium kansasii; test: Antitubercular activity against Mycobacterium kansasii CNCTC My 235/80 assessed as inhibition of bacterial growth measured after 14 days of incubation by Sulas semisynthetic medium based assay; assay type: functional; conditions: CNCTC My 235/80, 336 h, time 14 day
Outline: (§2)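 Micromethod in Sula's semisynthetic medium. MIC is the lowest concentration inhibiting >99% of the mycobacterial population. Isoniazid was the standard.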

[3] = test system: Klebsiella pneumoniae; test: Antibacterial activity against ESBL negative Klebsiella pneumoniae C1950 assessed as inhibition of bacterial growth incubated for 24 to 48 hrs by microdilution broth method; assay type: functional, organism-based; conditions: time 24-48 hrs
Outline: (§3)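 Clinical isolates kept at –70 °C and subcultured twice on Mueller-Hinton agar, using the second subculture. Broth microdilution in Mueller-Hinton broth at pH 7.4 with two-fold serial compound dilutions and DMSO ≤1% final. Inoculum was 10 μL of a 1.5 × 10⁸ CFU/mL suspension. Incubated at 36 °C ± 1 °C and read at 24 h and 48 h. MIC taken as 95% growth inhibition.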

[4] = test system: Escherichia coli; test: Antibacterial activity against Escherichia coli A1235 assessed as inhibition of bacterial growth incubated for 24 to 48 hrs by microdilution broth method; assay type: functional, organism-based; conditions: time 24-48 hrs; outline: as §3
[5] = Selectivity index, ratio of IC50 for cytotoxicity against human HepG2 cells by MTT assay to MIC99 for antitubercular activity against Mycobacterium tuberculosis CNCTC My 331/88 (H37Rv) assessed as inhibition of bacterial growth measured after 14 days of incubation; assay type: functional; conditions: time 14 day
Outline: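 HepG2 cells, 15 × 10³/well, were attached overnight and exposed 24 h to serial dilutions (DMSO ≤1%). Read by MTT at 0.5 mg/mL for 1 h and 570 nm. IC50 from 4-parameter regression, three independent experiments in triplicate. SI is HepG2 IC50 divided by H37Rv MIC99.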

[6] = test system: Staphylococcus epidermidis; test: Antibacterial activity against Staphylococcus epidermidis C1936 assessed as inhibition of bacterial growth incubated for 24 to 48 hrs by microdilution broth method; assay type: functional, organism-based; conditions: time 24-48 hrs; outline: as §3
[7] = test system: Mycobacterium tuberculosis; test: Antitubercular activity against Mycobacterium tuberculosis CNCTC My 331/88 (H37Rv) assessed as inhibition of bacterial growth measured after 14 days of incubation by Sulas semisynthetic medium based assay; assay type: functional; conditions: 336 h, time 14 day
Outline: (§4)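 Micromethod MIC in Sula's semisynthetic medium. MIC is the lowest concentration inhibiting >99% of the mycobacterial population. Isoniazid was the standard drug.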

[8] = test system: Staphylococcus aureus; test: Antibacterial activity against Staphylococcus aureus C1947 assessed as inhibition of bacterial growth incubated for 24 to 48 hrs by microdilution broth method; assay type: functional, organism-based; conditions: time 24-48 hrs; outline: as §3
[9] = test system: Enterococcus faecium; test: Antibacterial activity against vancomycin-resistant Enterococcus faecium assessed as inhibition of bacterial growth incubated for 24 to 48 hrs by microdilution broth method; assay type: functional, organism-based; conditions: time 24-48 hrs
Outline: (§5)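 Clinical isolates, stored at −70 °C, were passaged twice on Mueller-Hinton agar. Broth microdilution in Mueller-Hinton broth, pH 7.4, with twofold serial dilutions. DMSO was at most 1% final. Inoculum 1.5 × 10⁸ CFU/mL suspension. MIC is 95% growth inhibition, read after 24 and 48 h at 36 °C.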

[10] = test system: HepG2; test: Cytotoxicity against human HepG2 cells incubated for 24 hrs by MTT assay; assay type: functional, cell-based; conditions: HepG2, 24 h
Outline: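 HepG2 cells in DMEM with 10% FBS, seeded at 15 × 10³ cells/well and attached overnight. Exposed for 24 h to serial dilutions prepared from DMSO stocks, final DMSO ≤1%. Then given fresh medium with 0.5 mg/mL MTT for 1 h at 37 °C. Formazan dissolved in DMSO and read at 570 nm. IC50 from 4-parameter nonlinear regression; three independent experiments in triplicate, mean ± SD.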

[11] = test system: Mycobacterium kansasii; test: Antitubercular activity against Mycobacterium kansasii CNCTC My 235/80 assessed as inhibition of bacterial growth measured after 21 days of incubation by Sulas semisynthetic medium based assay; assay type: functional; conditions: CNCTC My 235/80, 504 h, time 21 day; outline: as §2
[12] = test system: Mycobacterium avium; test: Antitubercular activity against Mycobacterium avium CNCTC My 330/88 assessed as inhibition of bacterial growth measured after 21 days of incubation by Sulas semisynthetic medium based assay; assay type: functional; conditions: CNCTC My 330/88, 504 h, time 21 day; outline: as §1
[13] = test system: Pseudomonas aeruginosa; test: Antibacterial activity against multidrug-resistant Pseudomonas aeruginosa A1245 assessed as inhibition of bacterial growth incubated for 24 to 48 hrs by microdilution broth method; assay type: functional, organism-based; conditions: time 24-48 hrs; outline: as §5
[14] = test system: Mycobacterium kansasii; test: Antitubercular activity against Mycobacterium kansasii CNCTC My 235/80 assessed as inhibition of bacterial growth measured after 7 days of incubation by Sulas semisynthetic medium based assay; assay type: functional; conditions: CNCTC My 235/80, 168 h, time 7 day; outline: as §2
[15] = test system: Klebsiella pneumoniae; test: Antibacterial activity against ESBL positive Klebsiella pneumoniae C1914 assessed as inhibition of bacterial growth incubated for 24 to 48 hrs by microdilution broth method; assay type: functional, organism-based; conditions: time 24-48 hrs; outline: as §3
[16] = test system: Mycobacterium tuberculosis; test: Antitubercular activity against Mycobacterium tuberculosis CNCTC My 331/88 (H37Rv) assessed as inhibition of bacterial growth measured after 21 days of incubation by Sulas semisynthetic medium based assay; assay type: functional; conditions: 504 h, time 21 day; outline: as §4
[17] = test system: Staphylococcus aureus; test: Antibacterial activity against methicilin-resistant Staphylococcus aureus C1923 assessed as inhibition of bacterial growth incubated for 24 to 48 hrs by microdilution broth method; assay type: functional, organism-based; conditions: time 24-48 hrs; outline: as §5

With `CN(c1nc2ncn(Cc3ccc4ccccc4c3)c2c(=O)[nH]1)C1CC1` the MIC99 [1] was > 500 µM, the MIC99 [2] was 250 µM (≈ 86.4 µg/mL) and the Activity [3] was “inactive”. The Activity [4] was “inactive”, the “Selectivity Index” value [5] was >7.8 and the Activity [6] was “inactive”. The MIC99 [7] was 16 µM (≈ 5.53 µg/mL), the Activity [8] was “inactive” and the Activity [9] was “inactive”. For the same molecule, the IC50 [10] was > 125 µM, the MIC99 [11] was 500 µM (≈ 173 µg/mL) and the MIC99 [12] was > 500 µM. For the same molecule, the Activity [13] was “inactive”, the MIC99 [14] was 125 µM (≈ 43.2 µg/mL) and the Activity [15] was “inactive”. The MIC99 [16] was 16 µM (≈ 5.53 µg/mL) and the Activity [17] was “inactive”.

In the case of `Clc1nc(N2CCOCC2)nc2ncn(Cc3ccc4ccccc4c3)c12`, the MIC99 [1] is reported as > 500 µM, the MIC99 [2] is reported as 32 µM (≈ 12.2 µg/mL) and the Activity [3] is reported as “inactive”. For the same molecule, the Activity [4] was “inactive”, the “Selectivity Index” value [5] was 4.09 and the Activity [6] was “inactive”. For the same molecule, the MIC99 [7] was 16 µM (≈ 6.08 µg/mL), the Activity [8] was “inactive” and the Activity [9] was “inactive”. For the same molecule, the IC50 [10] was 65.6 µM, the MIC99 [11] was 64 µM (≈ 24.3 µg/mL) and the MIC99 [12] was > 500 µM. For the same molecule, the Activity [13] was “inactive”, the MIC99 [14] was 16 µM (≈ 6.08 µg/mL) and the Activity [15] was “inactive”. For the same molecule, the MIC99 [16] was 16 µM (≈ 6.08 µg/mL) and the Activity [17] was “inactive”.

For `c1ccc2cc(Cn3cnc4nc(N5CCOCC5)nc(NC5CCCCC5)c43)ccc2c1`, the MIC99 [1] was > 500 µM, the MIC99 [2] was 125 µM (≈ 55.3 µg/mL) and the Activity [3] was “inactive”. For the same molecule, the Activity [4] was “inactive”, the “Selectivity Index” value [5] was 0.59 and the Activity [6] was “inactive”. For the same molecule, the MIC99 [7] was 32 µM (≈ 14.2 µg/mL), the Activity [8] was “inactive” and the Activity [9] was “inactive”. For the same molecule, the IC50 [10] was 18.9 µM, the MIC99 [11] was 250 µM (≈ 111 µg/mL) and the MIC99 [12] was > 500 µM. The Activity [13] was “inactive”, the MIC99 [14] was 64 µM (≈ 28.3 µg/mL) and the Activity [15] was “inactive”. The MIC99 [16] was 64 µM (≈ 28.3 µg/mL) and the Activity [17] was “inactive”.

For `CNc1nc(N2CCOCC2)nc2ncn(Cc3ccc4ccccc4c3)c12`, the MIC99 [1] was > 500 µM, the MIC99 [2] was 8 µM (≈ 3 µg/mL) and the Activity [3] was “inactive”. The Activity [4] was “inactive”, the “Selectivity Index” value [5] was 14.7 and the Activity [6] was “inactive”. The MIC99 [7] was 4 µM (≈ 1.5 µg/mL), the Activity [8] was “inactive” and the Activity [9] was “inactive”. For the same molecule, the IC50 [10] was 58.8 µM, the MIC99 [11] was 8 µM (≈ 3 µg/mL) and the MIC99 [12] was > 500 µM. For the same molecule, the Activity [13] was “inactive”, the MIC99 [14] was 8 µM (≈ 3 µg/mL) and the Activity [15] was “inactive”. For the same molecule, the MIC99 [16] was 4 µM (≈ 1.5 µg/mL) and the Activity [17] was “inactive”.

In the case of `CN(C)c1nc(N2CCOCC2)nc2ncn(Cc3ccc4ccccc4c3)c12`, the MIC99 [1] is reported as 500 µM (≈ 194 µg/mL), the MIC99 [2] is reported as 64 µM (≈ 24.9 µg/mL) and the Activity [3] is reported as “inactive”. For the same molecule, the Activity [4] was “inactive”, the “Selectivity Index” value [5] was 6.99 and the Activity [6] was “inactive”. The MIC99 [7] was 8 µM (≈ 3.11 µg/mL), the Activity [8] was “inactive” and the Activity [9] was “inactive”. For the same molecule, the IC50 [10] was 55.9 µM, the MIC99 [11] was 125 µM (≈ 48.6 µg/mL) and the MIC99 [12] was 500 µM (≈ 194 µg/mL). For the same molecule, the Activity [13] was “inactive”, the MIC99 [14] was 32 µM (≈ 12.4 µg/mL) and the Activity [15] was “inactive”. The MIC99 [16] was 16 µM (≈ 6.22 µg/mL) and the Activity [17] was “inactive”.

With `O=c1[nH]c(N2CCOCC2)nc2ncn(Cc3ccc(Cl)c(Cl)c3)c12` the MIC99 [1] was > 500 µM, the MIC99 [2] was > 500 µM and the Activity [3] was “inactive”. The Activity [4] was “inactive”, the “Selectivity Index” value [5] was >7.8 and the Activity [6] was “inactive”. The MIC99 [7] was 16 µM (≈ 6.08 µg/mL), the Activity [8] was “inactive” and the Activity [9] was “inactive”. The IC50 [10] was > 125 µM, the MIC99 [11] was > 500 µM and the MIC99 [12] was > 500 µM. For the same molecule, the Activity [13] was “inactive”, the MIC99 [14] was > 500 µM and the Activity [15] was “inactive”. For the same molecule, the MIC99 [16] was 32 µM (≈ 12.2 µg/mL) and the Activity [17] was “inactive”.
